Experimental data from ChEMBL document CHEMBL5303300, “EUbOPEN Chemogenomics Library - Multiplex” (2023).
Several values for one entry are separate records, joined by “and”; a condition that tells them apart may be missing. Equal values may be shown once.

System: U2OS
Assay: Multiplex assay against U2OS
Type: toxicity, cell-based
Conditions: human, number of replicates 2
Outline: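 With compound added, live cells were imaged on a CQ1 microscope at 37°C and 5% CO2; staining with Hoechst33342, BioTracker Green Microtubule Cytoskeleton Dye, MitoTracker Red and Annexin V Alexa Fluor 680 had been done at seeding. The CellPathfinder machine-learning gating scheme split cells into Hoechst high-intensity objects or normal cells, normal cells into healthy, pyknosed or fragmented nuclei, and pyknosed cells into mitotic or apoptotic. The tubulin, mitochondrial-mass and membrane-permeability phenotypes are per cents of healthy-nucleus cells.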

[1] = 12 h, 1 µM, compound concentration 1 uM
[2] = 12 h, 10 µM, compound concentration 10 uM
[3] = 24 h, 1 µM, compound concentration 1 uM
[4] = 24 h, 10 µM, compound concentration 10 uM
[5] = 48 h, 1 µM, compound concentration 1 uM
[6] = 48 h, 10 µM, compound concentration 10 uM

## CC(C)c1cc(-c2ccc(F)c3ccccc23)nc(N)n1
[1]
  Population Apoptotic (%): 35% and 50%
  Population Fragmented Nuclei (%): 2% and 12%
  Population Healthy Nuclei (%): 88% and 81%
  Population Hoechst High Intensity Objects (%): 0%
  Population Membrane Permeable-Phenotype (%): 1% and 7%
  Population Mitochondria Different-Phenotype (%): 0%
  Population Mitotic Cells (%): 65% and 50%
  Population Normal (%): 100%
  Population Pyknosed Nuclei (%): 8% and 6%
  Population Tubulin-Different-Phenotype (%): 88% and 44%
[2]
  Population Apoptotic (%): 66% and 52%
  Population Healthy Nuclei (%): 52% and 84%
  Population Hoechst High Intensity Objects (%): 0%
  Population Mitotic Cells (%): 33% and 48%
  Population Normal (%): 100%
  Population Pyknosed Nuclei (%): 15% and 10%
  Population Tubulin-Different-Phenotype (%): 80% and 71%
[3]
  Population Fragmented Nuclei (%): 3% and 8%
  Population Healthy Nuclei (%): 86% and 82%
  Population Hoechst High Intensity Objects (%): 0%
  Population Membrane Permeable-Phenotype (%): 0% and 7%
  Population Mitochondria Different-Phenotype (%): 0%
  Population Mitotic Cells (%): 47% and 100%
  Population Normal (%): 100%
  Population Pyknosed Nuclei (%): 9% and 10%
  Population Tubulin-Different-Phenotype (%): 89% and 41%
[4]
  Population Apoptotic (%): 100% and 65%
  Population Healthy Nuclei (%): 58% and 86%
  Population Hoechst High Intensity Objects (%): 0%
  Population Membrane Permeable-Phenotype (%): 11% and 3%
  Population Mitochondria Different-Phenotype (%): 11% and 1%
  Population Normal (%): 100%
  Population Pyknosed Nuclei (%): 6% and 8%
  Population Tubulin-Different-Phenotype (%): 55% and 72%
[5]
  Population Fragmented Nuclei (%): 13% and 3%
  Population Healthy Nuclei (%): 83% and 90%
  Population Hoechst High Intensity Objects (%): 0%
  Population Membrane Permeable-Phenotype (%): 1% and 2%
  Population Mitochondria Different-Phenotype (%): 1% and 0%
  Population Mitotic Cells (%): 100% and 60%
  Population Normal (%): 100%
  Population Pyknosed Nuclei (%): 2% and 6%
  Population Tubulin-Different-Phenotype (%): 57% and 93%
[6]
  Population Apoptotic (%): 83% and 59%
  Population Healthy Nuclei (%): 62% and 90%
  Population Hoechst High Intensity Objects (%): 0%
  Population Mitotic Cells (%): 16% and 40%
  Population Normal (%): 100%
  Population Tubulin-Different-Phenotype (%): 60% and 84%
